From publication PMC4364164 (International Journal of Nanomedicine, 2015)

What was measured:
SH-SY5Y cells [1] = experiment: MTT assay for cell viability, SH-SY5Y; assay type: cell-based, human; conditions: for cell death induced: positive control, data not shown
In short: (§1)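 Seeded in 96-well plates: SH-SY5Y at 8,000/well, U-87 MG at 5,000/well. Exposed 20 h to test compound 0.5–15 μM or equal-volume PBS vehicle; H2O2 400 or 800 μM as positive control. MTT 0.5 mg/mL for 3 h at 37°C. Formazan dissolved in isopropanol with 0.1 M HCl; optical density at 590 nm. Mean ± SE of five separate incubations.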

U-87 MG cells [2] = experiment: MTT assay for cell viability, U-87 MG; assay type: cell-based, human; conditions: for cell death induced: positive control, data not shown
In short: as §1

cells = conditions: NBD alone; cited from earlier work
U-87 MG cells [3] = experiment: Maximal oxidative capacity; assay type: cell-based, human; conditions: regardless of the concentration used, 20 hours, five separate incubations (Figure 1D)
SH-SY5Y cells [4] = experiment: Cellular uptake by fluorescence microscopy, SH-SY5Y; assay type: cell-based, human; conditions: 1 or 5 μM (Figure 2: 5 μM), 2 hours, NBD fluorescence, fixed cells
In short: (§2)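 NBD-labelled peptide (N-terminal) in PBS. Cells grown in DMEM with 10% FBS, 2 mM L-glutamine, penicillin and streptomycin at 37°C in 5% CO2. Seeded at 60,000/well on four-well chamber slides, then exposed to 1 or 5 μM for 2 h. Fixed in ice-cold methanol for 10 min and mounted in glycerol/PBS 1:1. Imaged on NBD (λem 515 nm) and DAPI (λex 350/λem 461 nm) channels.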

liver homogenates [5] = experiment: Mitochondrial respiration rate in liver homogenate after in vivo administration; conditions: rat liver homogenate; intravenous 40 μg/100 g, 3.5 hours; three rats
In short: (§3)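 Same iv dosing (40 μg/100 g, PBS vehicle, three rats, sampled at 3.5 h). Homogenate (300 μg protein) in 1 mL buffer: 80 mM KCl, 50 mM HEPES, 1 mM EGTA, 5 mM KH2PO4, 2 mM MgCl2, 1% BSA, pH 7.4. Added 4 μM rotenone and 5 mM succinate; basal without ADP, stimulated with 200 μM ADP; respiratory control ratio derived. Clark electrode at 37°C; 1 mM KCN added. Triplicate runs.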

brain homogenates [6] = experiment: Cytochrome oxidase activity; assay type: in vivo; conditions: rat brain homogenate; intravenous 40 μg/100 g, 3.5 hours; three rats
In short: (§4)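 Male Wistar rats (250–300 g), three per group, given a single iv dose of NBD-peptide 40 μg/100 g or PBS vehicle. Zoletil anaesthesia, decapitation at 3.5 h. Tissue homogenised 1:5 w/v in mannitol/sucrose/Tris/EDTA/EGTA/1% BSA medium, pH 7.4. Diluted 1:2 with Lubrol, 30 min on ice. Cytochrome oxidase assayed polarographically (Clark electrode, 37°C), with 1 mM KCN control. Mean ± SE of three rats; triplicate runs.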

liver = experiment: Fluorescence histological analysis ex vivo, liver; assay type: in vivo; conditions: rat, single intravenous administration of gH625-NBD 40 μg/100 g body weight, 3.5 hours
In short: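 Male Wistar rats (250–300 g; n=3 per group) got one iv dose of NBD-labelled test peptide, 40 μg/100 g, or PBS vehicle. After 3.5 h: ip Zoletil anaesthesia, then decapitation. Liver dissected. Half was fixed in Bouin's fluid 24 h and paraffin-embedded. 7 μm sections treated with 0.1% Sudan Black B in 70% ethanol 20 min against autofluorescence, then hemallum-stained and imaged for green fluorescence.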

brain = experiment: Fluorescence histological analysis ex vivo, brain; assay type: in vivo; conditions: rat, single intravenous administration of gH625-NBD 40 μg/100 g body weight, 3.5 hours
In short: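 Male Wistar rats (250–300 g; n=3 per group) got one iv dose of NBD-labelled test peptide, 40 μg/100 g, or PBS vehicle. After 3.5 h: ip Zoletil anaesthesia, then decapitation. Sagittal 10 μm sections: Bouin's fixation 24 h, paraffin, 0.1% Sudan Black B in 70% ethanol 20 min, hemallum. Co-stained for SMI-71 endothelial marker, GFAP or tubulin III (citrate pH 6.0 unmasking), colocalization by nMDP. Outside/inside-vessel fluorescence ratio from ≥10 slices.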

SH-SY5Y cells [7] = experiment: Maximal oxidative capacity; assay type: cell-based, human; conditions: 0–15 μM, 20 hours, Clark-type oxygen electrode 37°C, five separate incubations (Figure 1C)
liver homogenates [8] = experiment: Cytochrome oxidase activity; assay type: in vivo; conditions: rat liver homogenate; intravenous 40 μg/100 g, 3.5 hours; three rats
In short: as §4

brain homogenates [9] = experiment: Mitochondrial respiration rate in brain homogenate after in vivo administration; conditions: rat brain homogenate; intravenous 40 μg/100 g, 3.5 hours; three rats
In short: as §3

U-87 MG cells [10] = experiment: Cellular uptake by fluorescence microscopy, U-87 MG; assay type: cell-based, human; conditions: 1 or 5 μM (Figure 2: 5 μM), 2 hours, NBD fluorescence, fixed cells
In short: as §2

blood–brain barrier = experiment: Immunofluorescence analysis of brain sections; assay type: in vivo; conditions: rat, intravenous 40 μg/100 g, 3.5 hours
In short: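 Same rats dosed iv at 40 μg/100 g, sampled at 3.5 h. Brains Bouin-fixed and paraffin-embedded; sections dewaxed, citrate (pH 6.0) microwave unmasking at 96°C. Stained with anti-BBB SMI-71, anti-GFAP or anti-tubulin III and 594-nm secondaries; imaged at 488/515 and 594/618 nm. Deconvolved, nMDP colocalisation. Outside/inside-vessel fluorescence per ROI area over ten sections, n=3 per group; two-tailed unpaired t-test.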

U-87 MG cells [11] = experiment: Spectrofluorimetric analysis of internalized peptide, U-87 MG; assay type: cell-based, human; conditions: concentration not given

OO [H2O2]
cell death induced (SH-SY5Y cells [1]; 400 μM): 30%
cell death induced (SH-SY5Y cells [1]; 800 μM): 45%
cell death induced (U-87 MG cells [2]; 400 μM): 22%
cell death induced (U-87 MG cells [2]; 800 μM): 52%

7-nitrobenz-2-oxa-1,3-diazole-4-yl [NBD]
penetration into the cells (cells): almost unable to penetrate

H-HGLASTLTRWAHYNALIRAFGGG-NH2 [gH625]
effect on maximal oxidative capacity (cytochrome oxidase activity) (U-87 MG cells [3]): ineffective
cellular uptake by fluorescence microscopy (SH-SY5Y cells [4]): significant uptake
effect on cell viability (MTT) (SH-SY5Y cells [1]; 0.5–15 μM, 20 hours, mean ± standard error of five separate incubations (Figure 1A)): no significant effect
effect on mitochondrial respiration rate (liver homogenates [5]): does not influence
effect on maximal oxidative capacity (cytochrome oxidase activity) (brain homogenates [6]): not affected
distribution in liver (fluorescence histology) (liver): partly taken up by Kupffer cells
distribution in brain (fluorescence histology) (brain): reaches the BBB and accumulates in the extensions of nerve cells
effect on maximal oxidative capacity (cytochrome oxidase activity) (SH-SY5Y cells [7]): did not significantly affect
effect on maximal oxidative capacity (cytochrome oxidase activity) (liver homogenates [8]): not affected
effect on respiratory control ratio (brain homogenates [9]): no changes
cellular uptake by fluorescence microscopy (U-87 MG cells [10]): significant uptake
effect on cell viability (MTT) (U-87 MG cells [2]; 0.5–15 μM, 20 hours, mean ± standard error of five separate incubations (Figure 1B)): no significant effect
colocalization with astrocytes surrounding the BBB (anti-GFAP, nMDP) (blood–brain barrier): little or no colocalization
colocalization with the endothelial BBB (anti-BBB SMI-71, nMDP) (blood–brain barrier): More colocalization
administered peptide taken up (U-87 MG cells [11]): more than 90%
